From ChEMBL document CHEMBL3400098, “Aza follow-ups to BI 207524, a thumb pocket 1 HCV NS5B polymerase inhibitor. Part 1: Mitigating the genotoxic liability of an aniline metabolite” (Bioorg Med Chem Lett, 2015)

Legend:
[1] = tested on: Hepatitis C virus; assay: Antiviral activity against Hepatitis C virus genotype 1b infected in human Huh cells assessed as inhibition of viral replication by luciferase reporter assay; assay type: functional, cell-based, Hepacivirus hominis
Method in brief: (§1)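 HCV replicon EC50 determined in duplicate, using either a GT1b luciferase reporter read-out or RT-PCR quantification of replicon RNA.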

[2] = Half life in human liver microsomes at 2 uM; assay type: ADME
Method in brief: (§2)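 Stability in liver microsomes with 2 µM initial compound concentration; half-life recorded.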

[3] = Cytotoxicity against human HuH7 cells assessed as reduction in cell viability by MTT assay; assay type: cell-based; details: Huh-7 cells, read-out: TC50 (the source's name)
Method in brief: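 Cytotoxicity (TC50) measured by MTT read-out in the Huh-7 cell line.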

[4] = tested on: Hepatitis C virus; assay: Antiviral activity against Hepatitis C virus genotype 1a infected in human Huh cells assessed as inhibition of viral replication by RT-PCR-based replicon assay; assay type: functional, cell-based, Hepacivirus hominis; details: subtype 1a; method in brief: as §1
[5] = Half life in rat liver microsomes at 2 uM; assay type: ADME; method in brief: as §2
[6] = Permeability from apical to basolateral side of human Caco2 cells; assay type: ADME, cell-based; details: Caco-2, read-out: permeability
Method in brief: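 Caco-2 permeability measured in the apical-to-basolateral direction, reported in cm/s.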

[7] = Plasma concentration in rat at 4 mg/kg, po as cassette dosing measured at 1 hr post dose; assay type: ADME, organism-based; design: dose 4 mg/kg, route oral
Method in brief: (§3)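 Cassette dosing: a mixture of 4 compounds, each at 4 mg/kg, given orally to 2 fasted rats in 0.5% methylcellulose, 0.3% Tween-80 and 1% NMP. Plasma sampled at 1 and 2 h. Liver/plasma ratio determined at 2 h.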

[8] = Plasma concentration in rat at 4 mg/kg, po as cassette dosing measured at 2 hrs post dose; assay type: ADME, organism-based; design: dose 4 mg/kg, route oral; method in brief: as §3
[9] = Inhibition of Hepatitis C virus genotype 1b C-terminal truncated NS5B RNA dependent RNA polymerase delta21 expressed in Escherichia coli by scintillation proximity assay; design: species or system Hepatitis C virus subtype 1b
Method in brief: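 Biochemical polymerase inhibition using a C-terminally truncated GT1b NS5BΔ21 construct. Values are the mean of duplicate measurements (n ≥ 2).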

[10] = Lipophilicity, log D of the compound at pH 7.4; assay type: physicochemical; details: buffer
[11] = Ratio of drug up take in liver to plasma of rat at 4 mg/kg, po as cassette dosing measured at 2 hrs post dose; assay type: ADME, organism-based; design: dose 4 mg/kg, route oral; method in brief: as §3
[12] = tested on: Salmonella typhimurium; assay: Mutagenic activity in Salmonella typhimurium at 315 to 5000 ug/plate by Ames test in presence of S9 fraction; assay type: toxicity, organism-based; details: salmonella enterica subsp. enterica serovar typhimurium
Method in brief: (§4)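 Ames test on the free carboxylic acid forms using multiple strains and strain TA100 of Salmonella typhimurium, at 315–5000 µg per plate, run with and without S9 metabolic activation.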

[13] = tested on: Salmonella typhimurium; assay: Mutagenic activity in Salmonella typhimurium at 315 to 5000 ug/plate by Ames test in absence of S9 fraction; assay type: toxicity, organism-based; details: salmonella enterica subsp. enterica serovar typhimurium; method in brief: as §4

Compound | EC50 [1] | half-life at 2 µM [2] | CC50 [3] | EC50 [4] | half-life at 2 µM [5] | Papp A→B [6] | concentration at 1 h [7] | concentration at 2 h [8] | IC50 [9] | logD [10] | Kp at 2 h [11] | Activity [12] | Activity [13]
CCOc1nc(NC(=O)C2(NC(=O)c3ccc4c(C5CCCC5)c(-c5ncc(Cl)cn5)n(C)c4c3)CCC2)ncc1/C=C/C(=O)O | 40 nM | 239 min | > 10 µM | 89 nM | > 300 min | 4.3 ×10⁻⁶ cm/s | 100 nM | 30 nM | 63 nM |  |  |  | 
CCOc1cc(NC(=O)C2(NC(=O)c3ccc4c(C5CCCC5)c(-c5ncc(Cl)cn5)n(C)c4c3)CCC2)nnc1/C=C/C(=O)O | 360 nM | 136 min | > 10 µM |  | 227 min | 1.6 ×10⁻⁶ cm/s |  |  | 80 nM | 3.4 |  |  | 
CCOc1nc(NC(=O)C2(NC(=O)c3ccc4c(C5CCCC5)c(-c5ncc(Cl)cn5)n(C)c4c3)CCC2)cnc1/C=C/C(=O)O | 20 nM | 146 min | > 10 µM | 34 nM | > 300 min | 13 ×10⁻⁶ cm/s | 2100 nM | 900 nM | 100 nM |  | 5 |  | 
CCOc1nc(N)ccc1/C=C/C(=O)O |  |  |  |  |  |  |  |  |  |  |  | Non-toxic | Non-toxic
CCOc1nc(N)cnc1/C=C/C(=O)O |  |  |  |  |  |  |  |  |  |  |  | Non-toxic | Non-toxic
